Test results from publication PMC9930943 (Asian Pacific Journal of Cancer Prevention : APJCP, 2022).
Read-outs that look alike come from different tables or passages of the source.

What was measured:
[1] = system: AGO1522 cells; assay: MTT cell viability assay, AGO1522; assay type: cell-based, human; conditions: for IC50: Homo sapiens, Skin fibroblast
Outline: (§1)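 U-87MG (RPMI-1640, 7.5 × 10³ cells/well, 24 h attachment) and AGO1522 (low-glucose DMEM) grown with 10% FBS and pen/strep at 37°C, 5% CO₂. DMSO stocks diluted in medium to 3, 6.25, 12.5, 25, 50 and 100 µM, for 24 and 48 h. MTT 5 mg/ml for 4 h, formazan dissolved in DMSO, A570 nm. Viability relative to untreated cells; IC50 calculated. Triplicates, three experiments.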

[2] = system: U-87MG cells; assay: MTT cell viability assay, U-87MG; assay type: cell-based; conditions: Homo sapiens
Outline: as §1

[3] = system: intracellular ROS in U-87MG cells; assay: Intracellular ROS assay with DCFH-DA probe; assay type: cell-based, human; conditions: 11.91 M (so in the source), 12 hours, P < 0.01
Outline: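 6 × 10⁵ U-87MG cells/well attached for 24 h, then given 11.91 µM for 12 h. Loaded with DCFH-DA (10 µM final) in serum-free medium for 30 min at 37°C in the dark and washed twice with RPMI 1640. DCF fluorescence of 1 × 10⁴ cells read on a fluorescence plate reader as RFU. Three independent experiments.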

[4] = system: U-87MG cells; assay: PI staining cell cycle analysis by flow cytometry; assay type: cell-based, human; conditions: 11.91 µM, 24 hours
Outline: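 6 × 10⁵ U-87MG cells/well attached for 24 h, then given 11.91 µM for 24 h. Detached with trypsin-EDTA at 37°C for 2 min, fixed in cold 70% ethanol for 1 h. Stained 30 min at RT in the dark in 1 ml 0.1% sodium citrate with 0.05 mg PI and 50 µg RNase. Sub-G1, G0/G1, S and G2/M percentages by flow cytometry.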

[5] = system: caspase-3 activity in U-87MG cells; assay: Caspase-3/CPP32 fluorometric activity assay; assay type: cell-based, human; conditions: 11.91 µM, 24 hours (method: 12 hours), P<0.01
[6] = 24 h, read-out: IC50 AGO1522 24 hours
[7] = 48 h, read-out: IC50 AGO1522 48 hours
[8] = 24 h, read-out: IC50 U-87MG 24 hours
[9] = 48 h, read-out: IC50 U-87MG 48 hours

| Molecule | IC50 [1, 6] | IC50 [1, 7] | IC50 [2, 8] | IC50 [2, 9] | level of ROS compared to unexposed cells [3] | cells in G1 [4] | caspase 3 activation compared to unexposed cells [5] | effects on normal skin cells of AGO1522 ([1]; AGO1522 cells, in words) |
| --- | --- | --- | --- | --- | --- | --- | --- | --- |
| CC(=O)O[C@H]1C(=O)[C@@]2(C)[C@H]([C@H](OC(=O)c3ccccc3)[C@]3(O)C[C@H](OC(=O)[C@H](O)[C@@H](NC(=O)c4ccccc4)c4ccccc4)C(C)=C1C3(C)C)[C@]1(OC(C)=O)CO[C@@H]1C[C@@H]2O [Paclitaxel, reference compound] | 42.9 ± 1.42 µM | 25.8 ± 1.09 µM | 17.4 ± 0.85 µM | 42.2 ± 0.78 µM | – | – | – | – |
| 5-(6-bromo-2-chloroquinolin-3-yl)-9a-hydroxy-8,8-dimethyl-4-nitro-2,3,5,5a,7,8,9,9a-octahydroimidazo[1,2-a]quinolin-6(1H)-one [5c] | – | – | – | – | significantly higher | 41% | significant increase | minimal effects |
| O=c1[nH]c(O)c(C2C([N+](=O)[O-])=C3NCCN3c3nc4cc(Cl)ccc4cc32)c(=O)[nH]1 (stereo not drawn) [5e, 5-(9-chloro-4-nitro-1,2,3,5-tetrahydrobenzo[g]imidazo[1,2-a] [1,8]naphthyridin-5-yl) -6-hydroxypyrimidine-2,4 (1H, 3H) -dione] | 43 ± 0.89 µM | 22.9 ± 0.95 µM | 22.6 ± 0.84 µM | 16.3 ± 1.03 µM | – | – | – | – |
